Measured values as given in ChEMBL document CHEMBL4342456, “Preventing Morphine-Seeking Behavior through the Re-Engineering of Vincamine's Biological Activity” (J Med Chem, 2020).
Active and inactive are the calls of the source. No cut-off for these calls is given here.

Assays:
[1] = biological target: T1, Orexin receptor type 2 (Homo sapiens) (UniProt O43614); assay: (§1) Antagonist activity at human Gq-coupled HCRTR2 expressed in CHOK1 cells assessed as inhibition in Orexin A-induced beta-arrestin 2 recruitment at 20 uM incubated for 30 mins followed by Orexin A addition and measured after 90 or 180 mins by pathhunter beta-arrestin assay relative to control; assay type: cell-based
T1 sequence (whole entry): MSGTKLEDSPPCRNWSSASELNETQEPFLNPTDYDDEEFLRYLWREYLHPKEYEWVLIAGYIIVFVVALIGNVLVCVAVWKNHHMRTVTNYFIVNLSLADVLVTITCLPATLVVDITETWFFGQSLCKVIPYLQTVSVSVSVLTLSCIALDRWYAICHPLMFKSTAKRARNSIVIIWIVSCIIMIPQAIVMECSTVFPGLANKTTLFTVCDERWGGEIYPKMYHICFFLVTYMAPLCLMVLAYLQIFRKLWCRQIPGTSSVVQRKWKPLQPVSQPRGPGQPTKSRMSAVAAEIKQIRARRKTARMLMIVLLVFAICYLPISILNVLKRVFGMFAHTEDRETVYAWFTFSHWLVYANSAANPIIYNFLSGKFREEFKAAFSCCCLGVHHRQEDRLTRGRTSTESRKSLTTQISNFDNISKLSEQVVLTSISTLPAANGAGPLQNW
How it was run: (§2)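 PathHunter beta-arrestin recruitment, antagonist mode, run at DiscoverX. Cells seeded and held at 37 °C, then preincubated with test sample for 30 min at 37 °C or room temperature (1% vehicle). Agonist then added at EC80 for 90 or 180 min. IC50 comes from concentration–response runs in the same format.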

[2] = biological target: T2, Cannabinoid receptor 1 (Homo sapiens, UniProt P21554); assay: Antagonist activity at human Gi/o-coupled CNR1 expressed in CHOK1 cells assessed as inhibition in CP55940-induced beta-arrestin 2 recruitment at 20 uM incubated for 30 mins followed by CP55940 addition and measured after 90 or 180 mins by pathhunter beta-arrestin assay relative to control; assay type: cell-based; how it was run: as §2
[3] = biological target: T3, Glucose-dependent insulinotropic receptor (Homo sapiens) (UniProt Q8TDV5); assay: Antagonist activity at human GPR119 assessed as inhibition in oleoylethanolamide-induced beta-arrestin 2 recruitment at 20 uM incubated for 30 mins followed by oleoylethanolamide addition and measured after 90 or 180 mins by pathhunter beta-arrestin assay relative to control; how it was run: as §2
T3 sequence (whole entry): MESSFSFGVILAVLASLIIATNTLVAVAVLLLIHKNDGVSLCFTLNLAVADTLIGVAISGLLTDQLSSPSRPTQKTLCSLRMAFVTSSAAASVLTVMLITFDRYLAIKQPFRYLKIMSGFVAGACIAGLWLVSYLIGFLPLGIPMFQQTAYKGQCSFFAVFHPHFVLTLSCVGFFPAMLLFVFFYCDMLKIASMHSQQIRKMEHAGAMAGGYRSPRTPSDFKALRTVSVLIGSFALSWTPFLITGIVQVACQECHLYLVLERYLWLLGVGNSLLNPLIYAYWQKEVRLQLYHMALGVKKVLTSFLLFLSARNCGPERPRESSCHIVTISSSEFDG

[4] = biological target: D(2) dopamine receptor (Homo sapiens) (UniProt P14416); assay: Antagonist activity at human Gi/o-coupled DRD2L expressed in CHOK1 cells assessed as inhibition in dopamine-induced beta-arrestin 2 recruitment at 20 uM incubated for 30 mins followed by dopamine addition and measured after 90 or 180 mins by pathhunter beta-arrestin assay relative to control; assay type: cell-based; how it was run: as §2
[5] = system: Mus musculus; assay: Suppression of drug-induced cocaine-seeking behavior in C57BL/6J mouse assessed as reduction in morphine-conditioned place preference at 60 nmol, icv administered 20 mins prior to behavioral morphine addition measured twice weekly for 7 weeks; assay type: functional, organism-based; conditions: in the assay text read “morphine-seeking” for “cocaine-seeking”
How it was run: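 Male C57BL/6J mice, 7–11 weeks, 20–33 g. Three-compartment counterbalanced place conditioning. Test agent given i.c.v. in 10% Solutol HS 15/90% saline, 20 min before morphine (10 mg/kg i.p., in 0.9% saline). Mice then confined 40 min in the paired outer chamber. Saline i.p. conditioning in the opposite chamber followed 4 h later. Preference was scored in a 30 min automated test. n = 16–30/group; two-way ANOVA with Tukey post hoc.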

[6] = biological target: T4, Prolactin-releasing peptide receptor (Homo sapiens) (UniProt P49683); assay: as §1, with “PRLHR” for “HCRTR2”, “prolactin releasing peptide (1 to 31)-induced” for “Orexin A-induced”, “prolactin releasing peptide (1 to 31)” for “Orexin A”; assay type: cell-based; how it was run: as §2
T4 sequence (whole entry): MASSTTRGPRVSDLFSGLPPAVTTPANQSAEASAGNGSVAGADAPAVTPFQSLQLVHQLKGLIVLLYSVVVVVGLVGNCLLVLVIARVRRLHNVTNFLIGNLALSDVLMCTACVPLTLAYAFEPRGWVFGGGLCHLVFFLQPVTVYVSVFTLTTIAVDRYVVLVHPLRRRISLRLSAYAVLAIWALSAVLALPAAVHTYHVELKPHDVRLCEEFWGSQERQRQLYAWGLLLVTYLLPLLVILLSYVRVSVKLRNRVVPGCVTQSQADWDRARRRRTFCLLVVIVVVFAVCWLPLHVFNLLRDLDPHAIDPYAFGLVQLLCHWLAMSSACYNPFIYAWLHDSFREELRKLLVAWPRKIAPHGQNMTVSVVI

[7] = system: Mus musculus; assay: Suppression of drug-induced morphine-seeking behavior in C57BL/6J mouse assessed as reduction in stress-induced reinstatement of morphine-CPP at 60 nmol, icv administered 15 mins prior to testing by forced swim test
[8] = biological target: C-C chemokine receptor type 8 (Homo sapiens, UniProt P51685); assay: (§3) Antagonist activity at human CCR8 expressed in CHOK1 cells assessed as inhibition in CCL1-induced beta-arrestin 2 recruitment at 20 uM incubated for 30 mins followed by CCL1 addition and measured after 90 or 180 mins by pathhunter beta-arrestin assay relative to control; assay type: cell-based; how it was run: as §2
[9] = biological target: T5, Muscarinic acetylcholine receptor M4 (Homo sapiens) (UniProt P08173); assay: as §3, with “Gs/Gi/o-coupled CHRM4” for “CCR8”, “acetylcholine-induced” for “CCL1-induced”, “acetylcholine” for “CCL1”; assay type: cell-based; how it was run: as §2
T5 sequence (whole entry): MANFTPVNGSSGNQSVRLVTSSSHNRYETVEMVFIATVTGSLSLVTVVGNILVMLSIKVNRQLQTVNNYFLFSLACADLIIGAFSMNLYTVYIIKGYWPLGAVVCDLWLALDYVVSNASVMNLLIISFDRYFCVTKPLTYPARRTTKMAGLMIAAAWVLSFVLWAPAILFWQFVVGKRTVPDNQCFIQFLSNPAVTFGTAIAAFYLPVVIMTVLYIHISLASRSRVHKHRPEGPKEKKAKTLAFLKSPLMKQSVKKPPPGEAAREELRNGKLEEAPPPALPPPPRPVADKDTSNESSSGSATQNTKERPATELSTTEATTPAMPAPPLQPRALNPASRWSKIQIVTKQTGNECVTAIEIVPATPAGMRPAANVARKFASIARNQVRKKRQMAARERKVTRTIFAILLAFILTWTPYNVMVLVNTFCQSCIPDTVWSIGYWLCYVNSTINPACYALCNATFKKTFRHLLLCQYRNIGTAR

[10] = biological target: T6, Cannabinoid receptor 2 (Homo sapiens, UniProt P34972); assay: Antagonist activity at human Gi/o-coupled CNR2 expressed in CHOK1 cells assessed as inhibition in CP55940-induced beta-arrestin 2 recruitment at 20 uM incubated for 30 mins followed by CP55940 addition and measured after 90 or 180 mins by pathhunter beta-arrestin assay relative to control; assay type: cell-based; how it was run: as §2
[11] = biological target: T7, Prostacyclin receptor (Homo sapiens, UniProt P43119); assay: Antagonist activity at human Gs-coupled PTGIR assessed as inhibition in beraprost-induced beta-arrestin 2 recruitment at 20 uM incubated for 30 mins followed by beraprost- addition and measured after 90 or 180 mins by pathhunter beta-arrestin assay relative to control; how it was run: as §2
[12] = biological target: C-X-C chemokine receptor type 4 (Homo sapiens) (UniProt P61073); assay: Antagonist activity at human Gi/o-coupled CXCR4 expressed in mouse C2C12 cells assessed as inhibition in CXCL12-induced beta-arrestin 2 recruitment at 20 uM incubated for 30 mins followed by CXCL12 addition and measured after 90 or 180 mins by pathhunter beta-arrestin assay relative to control; assay type: cell-based; how it was run: as §2
[13] = biological target: Histamine H1 receptor (Homo sapiens) (UniProt P35367); conditions: at 20 µM
[14] = biological target: T6, Cannabinoid receptor 2; assay: (§4) Antagonist activity at human Gi/o-coupled CNR2 expressed in CHOK1 cells assessed as inhibition in CP55940-induced beta-arrestin 2 recruitment incubated for 30 mins followed by CP55940 addition and measured after 90 or 180 mins by pathhunter beta-arrestin assay; assay type: cell-based
How it was run: as §2, with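 “min. […]” for “min.”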

[15] = biological target: T8, Prolactin-releasing peptide receptor (Homo sapiens, UniProt P49683); assay: as §4, with “Gq-coupled PRLHR” for “Gi/o-coupled CNR2”, “prolactin releasing peptide (1 to 31)-induced” for “CP55940-induced”, “prolactin releasing peptide (1 to 31)” for “CP55940”; assay type: cell-based
T8 sequence (P49683 whole entry): T4 sequence (whole entry)
How it was run: as §2, with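 “min. […]” for “min.”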

[16] = biological target: T9, Glucose-dependent insulinotropic receptor (Homo sapiens, UniProt Q8TDV5); assay: Antagonist activity at human GPR119 expressed in human HEK293 cells assessed as inhibition in agonist-induced beta-arrestin 2 recruitment incubated for 30 mins followed by agonist addition and measured after 90 or 180 mins by pathhunter beta-arrestin assay; assay type: cell-based
T9 sequence (Q8TDV5 whole entry): T3 sequence (whole entry)
How it was run: as §2, with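 “min. […]” for “min.”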

[17] = biological target: T7, Prostacyclin receptor; assay: Antagonist activity at human Gs-coupled PTGIR assessed as inhibition in beraprost-induced beta-arrestin 2 recruitment incubated for 30 mins followed by beraprost- addition and measured after 90 or 180 mins by pathhunter beta-arrestin assay
How it was run: as §2, with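 “min. […]” for “min.”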

[18] = biological target: T10, Neuropeptide S receptor (Homo sapiens, UniProt Q6W5P4); assay: Antagonist activity at human Gq-coupled NPSR1b expressed in human U2OS cells assessed as inhibition in neuropeptide S-induced beta-arrestin 2 recruitment incubated for 30 mins followed by neuropeptide S addition and measured after 90 or 180 mins by pathhunter beta-arrestin assay; assay type: cell-based
T10 sequence (Q6W5P4 whole entry): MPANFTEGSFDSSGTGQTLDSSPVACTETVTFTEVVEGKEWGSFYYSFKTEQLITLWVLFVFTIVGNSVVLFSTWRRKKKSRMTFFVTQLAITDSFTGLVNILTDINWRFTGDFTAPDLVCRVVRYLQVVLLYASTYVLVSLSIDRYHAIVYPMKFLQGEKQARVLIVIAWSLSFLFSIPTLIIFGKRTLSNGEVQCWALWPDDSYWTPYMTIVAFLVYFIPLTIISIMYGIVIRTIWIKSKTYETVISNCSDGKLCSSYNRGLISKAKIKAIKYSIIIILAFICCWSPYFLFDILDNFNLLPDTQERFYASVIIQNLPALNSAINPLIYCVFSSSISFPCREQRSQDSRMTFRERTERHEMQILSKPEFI
How it was run: as §2, with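 “min. […]” for “min.”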

[19] = biological target: T2, Cannabinoid receptor 1; assay: Antagonist activity at human Gi/o-coupled CNR1 expressed in CHOK1 cells assessed as inhibition in CP55940-induced beta-arrestin 2 recruitment incubated for 30 mins followed by CP55940 addition and measured after 90 or 180 mins by pathhunter beta-arrestin assay; assay type: cell-based
How it was run: as §2, with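 “min. […]” for “min.”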

T6 sequence (P34972 whole entry): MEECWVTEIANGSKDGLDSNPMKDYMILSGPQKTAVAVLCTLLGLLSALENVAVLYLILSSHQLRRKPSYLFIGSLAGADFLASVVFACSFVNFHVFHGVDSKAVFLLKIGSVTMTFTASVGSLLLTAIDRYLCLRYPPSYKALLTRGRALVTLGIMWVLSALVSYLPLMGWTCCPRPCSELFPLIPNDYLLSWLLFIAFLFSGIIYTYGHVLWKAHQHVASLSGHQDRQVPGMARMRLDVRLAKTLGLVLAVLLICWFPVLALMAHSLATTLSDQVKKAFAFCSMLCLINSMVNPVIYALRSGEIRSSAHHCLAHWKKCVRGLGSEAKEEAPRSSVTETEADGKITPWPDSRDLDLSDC
C-C chemokine receptor type 8, sequence (P51685 whole entry): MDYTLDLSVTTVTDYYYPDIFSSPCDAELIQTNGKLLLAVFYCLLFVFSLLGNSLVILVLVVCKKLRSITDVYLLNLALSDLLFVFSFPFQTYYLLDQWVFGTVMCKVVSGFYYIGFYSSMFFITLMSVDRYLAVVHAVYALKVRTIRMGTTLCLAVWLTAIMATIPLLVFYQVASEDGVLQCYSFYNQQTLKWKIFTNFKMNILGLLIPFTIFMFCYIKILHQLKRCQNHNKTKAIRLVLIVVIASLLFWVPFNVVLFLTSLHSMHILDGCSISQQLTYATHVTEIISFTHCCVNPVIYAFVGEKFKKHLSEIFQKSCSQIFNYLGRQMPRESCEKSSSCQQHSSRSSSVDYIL
T7 sequence (P43119 whole entry): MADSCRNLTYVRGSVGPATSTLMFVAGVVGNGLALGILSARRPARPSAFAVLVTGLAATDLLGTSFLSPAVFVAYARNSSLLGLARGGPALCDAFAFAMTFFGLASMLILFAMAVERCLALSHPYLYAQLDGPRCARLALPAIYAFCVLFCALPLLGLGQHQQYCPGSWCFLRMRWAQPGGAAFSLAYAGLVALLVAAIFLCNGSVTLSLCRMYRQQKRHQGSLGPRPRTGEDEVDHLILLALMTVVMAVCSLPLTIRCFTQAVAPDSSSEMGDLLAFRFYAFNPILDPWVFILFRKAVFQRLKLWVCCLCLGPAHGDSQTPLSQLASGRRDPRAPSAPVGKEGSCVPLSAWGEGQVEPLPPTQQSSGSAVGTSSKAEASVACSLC
C-X-C chemokine receptor type 4 (Homo sapiens), sequence (P61073 whole entry): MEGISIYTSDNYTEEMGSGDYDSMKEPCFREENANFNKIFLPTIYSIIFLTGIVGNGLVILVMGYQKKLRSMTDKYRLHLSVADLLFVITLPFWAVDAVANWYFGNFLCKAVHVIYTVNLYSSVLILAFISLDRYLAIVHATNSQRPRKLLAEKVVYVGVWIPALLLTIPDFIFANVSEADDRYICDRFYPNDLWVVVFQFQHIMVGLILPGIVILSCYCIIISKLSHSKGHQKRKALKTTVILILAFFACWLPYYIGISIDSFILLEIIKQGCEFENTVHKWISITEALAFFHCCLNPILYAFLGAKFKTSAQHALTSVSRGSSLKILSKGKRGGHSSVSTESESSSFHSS
D(2) dopamine receptor (Homo sapiens), sequence (P14416 whole entry): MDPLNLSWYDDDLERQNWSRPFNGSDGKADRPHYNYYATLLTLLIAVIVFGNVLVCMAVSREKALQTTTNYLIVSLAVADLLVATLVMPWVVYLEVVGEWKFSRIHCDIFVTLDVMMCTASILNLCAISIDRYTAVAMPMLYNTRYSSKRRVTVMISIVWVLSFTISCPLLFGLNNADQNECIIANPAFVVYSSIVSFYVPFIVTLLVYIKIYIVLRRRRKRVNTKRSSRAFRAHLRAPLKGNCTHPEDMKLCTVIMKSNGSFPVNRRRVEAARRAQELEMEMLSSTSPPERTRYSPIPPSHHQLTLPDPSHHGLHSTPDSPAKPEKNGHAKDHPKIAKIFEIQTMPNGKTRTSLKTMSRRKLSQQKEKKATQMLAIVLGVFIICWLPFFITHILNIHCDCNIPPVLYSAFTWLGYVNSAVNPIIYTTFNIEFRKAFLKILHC
Histamine H1 receptor (Homo sapiens), sequence (P35367 whole entry): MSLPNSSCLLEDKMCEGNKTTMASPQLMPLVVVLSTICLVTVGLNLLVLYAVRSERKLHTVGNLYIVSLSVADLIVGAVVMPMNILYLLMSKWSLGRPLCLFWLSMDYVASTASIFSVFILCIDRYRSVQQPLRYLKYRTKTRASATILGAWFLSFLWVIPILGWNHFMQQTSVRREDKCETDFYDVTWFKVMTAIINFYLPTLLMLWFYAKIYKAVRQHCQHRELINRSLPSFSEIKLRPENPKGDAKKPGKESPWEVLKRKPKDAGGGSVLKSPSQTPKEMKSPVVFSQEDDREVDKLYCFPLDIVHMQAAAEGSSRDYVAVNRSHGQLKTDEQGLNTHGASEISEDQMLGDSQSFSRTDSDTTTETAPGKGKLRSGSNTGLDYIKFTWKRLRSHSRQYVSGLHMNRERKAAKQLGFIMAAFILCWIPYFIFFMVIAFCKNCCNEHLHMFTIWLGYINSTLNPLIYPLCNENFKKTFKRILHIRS
T2 sequence (P21554 whole entry): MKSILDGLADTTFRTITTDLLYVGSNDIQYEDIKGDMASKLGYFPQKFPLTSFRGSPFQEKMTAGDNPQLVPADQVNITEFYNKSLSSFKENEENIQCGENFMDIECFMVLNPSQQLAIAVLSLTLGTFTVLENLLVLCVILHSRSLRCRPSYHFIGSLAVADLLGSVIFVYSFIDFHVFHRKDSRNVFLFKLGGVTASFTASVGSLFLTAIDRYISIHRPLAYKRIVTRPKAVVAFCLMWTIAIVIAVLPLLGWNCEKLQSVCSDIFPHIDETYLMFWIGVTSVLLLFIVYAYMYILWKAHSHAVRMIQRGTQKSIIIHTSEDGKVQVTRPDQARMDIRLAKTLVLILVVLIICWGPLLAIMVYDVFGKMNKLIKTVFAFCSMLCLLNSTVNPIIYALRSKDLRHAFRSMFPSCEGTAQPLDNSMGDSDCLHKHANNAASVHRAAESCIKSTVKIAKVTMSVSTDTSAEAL

inhibition [1] [%] | inhibition [2] [%] | inhibition [3] [%] | inhibition [4] [%] | inhibition [6] [%] | inhibition [8] [%] | inhibition [9] [%] | inhibition [10] [%] | inhibition [11] [%] | inhibition [12] [%] | inhibition [13] [%] | IC50 [14] [µM] | IC50 [15] [µM] | IC50 [16] [µM] | IC50 [17] [µM] | IC50 [18] [µM] | IC50 [19] [µM] | Compound | Activity [5] | Activity [7]
9 | 0 | 3 | -10 | 3 | 8 | -8 | 11 | -3 | 10 | 5 |  |  |  |  |  |  | CC[C@]12CCCN3CCc4c(n(c5ccccc45)[C@@](O)(C(=O)OC)C1)[C@@H]32 | inactive | inactive
 |  |  |  |  |  |  |  |  |  |  | 25.7 | 13.8 | 4.62 | 12.5 | 3.9 | 4.95 | CC[C@]12CCCN(C(=O)c3cccc(Br)c3)CCc3c(n(c4ccccc34)C(=O)C1)[C@@H]2OC |  | 
8 | 1 | 2 | 98 | 18 | 28 | 43 | 17 | 41 | 4 | 21 |  |  |  |  |  |  | CC[C@@]1(CC(=O)NC2CCCC2)CCCN2CCc3c([nH]c4ccccc34)[C@@H]21 |  | 
-4 | 4 | -2 | 0 | 26 | 17 | 24 | 2 | 22 | -9 | 8 |  |  |  |  |  |  | CC[C@@]1(CC(=O)OC)CCCN2CC[C@]3(O)C(=Nc4ccccc43)[C@@H]21 |  | 
